Measurements gathered from unrelated publications.
Lines come from different studies, so protocols differ.

Structure (SMILES)	cell line	effect on	mode	method	time	IC50
O=C1CCCCC1C1C2C=CC=CC1C(CCN1C(=O)c3ccccc3C1=O)=C2 (stereo not shown)	U-937	cell growth or viability	–	flow cytometry	–	0.027 µM
COc1cccc2c1C(=O)c1c(O)c3c(c(O)c1C2=O)C[C@@](O)(C(=O)CO)C[C@@H]3O[C@H]1C[C@H](N)[C@H](O)[C@H](C)O1	KB	cell growth or viability	–	neutral red	48 h	0.93 mg/L
Cc1oc2cc(OC(=O)c3ccco3)ccc2c(=O)c1-c1nc2ccccc2n1C	human Neutrophil	cell migration	inhibitor	–	–	0.41 µM
CCc1c2c(nc3ccc(OC(=O)N4CCC(N5CCCCC5)CC4)cc13)-c1cc3c(c(=O)n1C2)COC(=O)[C@]3(O)CC	KB	cell growth or viability	–	SRB	72 h	9.8 µM
CCc1c2c(nc3ccc(O)cc13)-c1cc3c(c(=O)n1C2)COC(=O)[C@]3(O)CC	HCCLM3	cell growth or viability	–	MTT	72 h	3.08 µM
CCOC(=O)Oc1ccc2c(=O)c(-c3ccccc3OC)c(C(F)(F)F)oc2c1	human Neutrophil	cell migration	inhibitor	–	–	1 µM
Cc1cc(=O)oc2ccc(-c3cc(-c4cccc(Cl)c4)nc(N)n3)c(O)c12	KB	cell growth or viability	–	MTT	72 h	> 128 mg/L
CCCCC1=CC2C=CC=CC1C2C1CCCCC1=O (stereo not shown)	U-937	cell growth or viability	–	flow cytometry	–	0.035 µM
Cc1cc(=O)oc2ccc(-c3cc(-c4cccc([N+](=O)[O-])c4)nc(N)n3)c(O)c12	KB	cell growth or viability	–	MTT	72 h	63.6 mg/L
COc1ccc(-c2cncc(N[C@@H](C)c3cccc(NC(=O)c4cncc(C)c4)c3)n2)cc1OC	NCI-H1703	cell growth or viability	–	ATP luminescence	72 h	0.032 µM
COc1ccc(C(=O)C=Cc2ccc(OC)c(OC)c2)cc1	J774	cell growth or viability	–	MTT	24 h	100 mg/L
CCc1cc2c(=O)c(-c3nc4ccccc4n3C)c(C)oc2cc1OC(C)=O	human Neutrophil	cell migration	inhibitor	–	–	0.027 µM
CC(C)C[C@H](NC(=O)[C@H](Cc1ccccc1)NC(=O)c1cnccn1)B(O)O	EFO-27	cell growth or viability	–	ATP luminescence	–	0.021 µM
Oc1ccc(Nc2nc(-c3ccc(Cl)cc3)cs2)cc1	UACC-903	cell growth or viability	–	MTS	24 h	> 100 µM
COc1ccc(C=CC(=O)c2ccc(F)cc2)cc1OC	J774	cell growth or viability	–	MTT	24 h	100 mg/L
COc1ccc(-c2cc(-c3ccc4oc(=O)cc(C)c4c3O)nc(N)n2)cc1	KB	cell growth or viability	–	MTT	72 h	> 128 mg/L
CC[C@@H](C)[C@H](N)C(=O)N1Cc2ccccc2C1	U-937	cell growth or viability	–	ATP luminescence	48 h	> 60 µM
COc1cc(-c2ncn(/C=C\C(=O)OC(C)C)n2)cc(C(F)(F)F)c1	ML-2	cell growth or viability	–	–	72 h	0.099 µM
O=C(Oc1ccc2c(=O)c(-c3ccccc3)c(C(F)(F)F)oc2c1)c1cccs1	human Neutrophil	cell migration	inhibitor	–	–	0.64 µM
N#CCCC1=CC2C=CC=CC1C2C1CCCCC1=O (stereo not shown)	U-937	cell growth or viability	–	flow cytometry	–	0.081 µM
Cc1ccc(-c2cc(-c3ccc4oc(=O)cc(C)c4c3O)nc(N)n2)cc1	KB	cell growth or viability	–	MTT	72 h	> 128 mg/L
COc1cc(Nc2nccc(-c3cnn4nc(OC)ccc34)n2)cc(C(F)(F)F)c1	NCI-H1703	cell growth or viability	–	ATP luminescence	–	0.22 µM
O=C(N/N=C/c1c(O)ccc2ccccc12)c1cc(-c2ccc3ccccc3c2)n[nH]1	UACC-903	cell growth or viability	–	MTS	48 h	10.9 µM
N=C(N)c1ccc(OCCCCCOc2ccc(C(=N)N)cc2)cc1	J774	cell growth or viability	–	resazurin	48 h	23.8 µM
Cc1oc2cc(OC(=O)c3ccco3)ccc2c(=O)c1-c1ccccc1	human Neutrophil	cell migration	inhibitor	–	–	0.88 µM
CCCCCC/C=C1\CC2C=CC=CC1C2C1CCCCC1=O (stereo not shown)	U-937	cell growth or viability	–	flow cytometry	–	0.034 µM
COc1ccccc1-c1c(C(F)(F)F)oc2cc(OC(=O)C(C)C)ccc2c1=O	human Neutrophil	cell migration	inhibitor	–	–	0.2 µM
CC(C)(C)SCCCC1=CC2C=CC=CC1C2C1CCCCC1=O (stereo not shown)	U-937	cell growth or viability	–	flow cytometry	–	0.061 µM
